Source: PubChem BioAssay (several laboratories)
Compounds with a hit are over-represented: about 3.5% of the library has one in this group of screens.
ABCB1 block – human ABCB1 inhibition, ABCG2 as counter-screen. P08183. inhibition, % at 6.6 µM. CCRF-Adr cells, JC-1 efflux, flow cytometry. 190,000 tested, 0.067% active; in the data active = inhibition above about 40%;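 also: 0% = vehicle and 100% = reference inhibitor; higher value means more JC-1 retained so stronger ABCB1 efflux block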
Target sequence (P08183 whole entry, looked up): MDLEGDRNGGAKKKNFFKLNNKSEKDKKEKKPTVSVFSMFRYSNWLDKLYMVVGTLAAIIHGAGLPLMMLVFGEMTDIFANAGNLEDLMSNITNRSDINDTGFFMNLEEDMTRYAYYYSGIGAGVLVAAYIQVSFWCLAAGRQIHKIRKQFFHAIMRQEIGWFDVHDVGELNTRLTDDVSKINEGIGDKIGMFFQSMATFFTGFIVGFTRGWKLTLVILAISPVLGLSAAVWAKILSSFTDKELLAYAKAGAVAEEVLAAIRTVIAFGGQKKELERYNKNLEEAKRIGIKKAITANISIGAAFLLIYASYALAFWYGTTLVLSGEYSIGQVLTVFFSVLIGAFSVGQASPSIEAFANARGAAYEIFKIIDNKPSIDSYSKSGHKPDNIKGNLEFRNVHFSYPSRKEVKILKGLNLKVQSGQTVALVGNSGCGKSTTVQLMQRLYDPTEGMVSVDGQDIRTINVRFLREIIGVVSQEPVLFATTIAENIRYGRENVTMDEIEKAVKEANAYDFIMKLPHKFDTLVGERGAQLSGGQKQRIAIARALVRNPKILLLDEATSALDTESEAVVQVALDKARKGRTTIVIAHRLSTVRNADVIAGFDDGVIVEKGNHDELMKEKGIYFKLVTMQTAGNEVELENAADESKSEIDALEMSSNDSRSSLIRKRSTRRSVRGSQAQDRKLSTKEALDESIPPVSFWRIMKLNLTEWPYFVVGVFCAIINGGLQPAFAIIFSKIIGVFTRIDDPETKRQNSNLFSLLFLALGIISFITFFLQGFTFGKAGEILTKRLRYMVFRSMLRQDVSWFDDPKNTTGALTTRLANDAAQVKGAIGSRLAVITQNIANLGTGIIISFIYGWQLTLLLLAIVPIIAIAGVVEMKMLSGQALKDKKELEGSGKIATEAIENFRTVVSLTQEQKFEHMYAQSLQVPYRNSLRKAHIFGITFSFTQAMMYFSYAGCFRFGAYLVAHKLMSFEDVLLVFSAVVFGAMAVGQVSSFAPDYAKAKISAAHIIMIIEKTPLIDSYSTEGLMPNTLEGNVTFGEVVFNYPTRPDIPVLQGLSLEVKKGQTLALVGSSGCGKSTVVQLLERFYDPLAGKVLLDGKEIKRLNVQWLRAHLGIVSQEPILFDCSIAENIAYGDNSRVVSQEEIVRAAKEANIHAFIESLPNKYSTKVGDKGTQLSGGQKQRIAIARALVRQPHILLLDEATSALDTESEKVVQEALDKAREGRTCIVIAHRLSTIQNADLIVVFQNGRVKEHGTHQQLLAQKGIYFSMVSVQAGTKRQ
MEKK2 mut-MEK5 – signal of MEK5 binding to mutant human MEKK2 PB1 domain; bead flow cytometry, Alexa488-MEK5 binding to MEKK2 mutant; percent response, % at 10 µM; 290,000 tested, 0.35% active; in the data active = percent response above about 24%, passing the limit was not always enough
ABCG2 block – human ABCG2 inhibition, ABCB1 as counter-screen; Q9UNQ0; IgMXP3 cells, JC-1 efflux, flow cytometry; inhibition, % at 6.6 µM; 190,000 tested, 0.1% active;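 active = inhibition above 80%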;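 also: 0% = DMSO and 100% = nicardipine control wells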
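Test system: IgMXP3 cells (ABCG2) mixed with DDAO far-red-labelled CCRF-Adr cells (ABCB1). Reagent: JC-1 transporter substrate. Compound dosing: single test compound dose, 6.6 µM final. Times: 10 min compound exposure, 25 °C. Detection: flow cytometry of retained JC-1 fluorescence. Read-out basis: efflux inhibition in percent versus controls. Controls: nicardipine and DMSO wells.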
MEKK2 WT-MEK5 – raises or lowers MEK5 binding to wildtype human MEKK2 PB1 domain. Q9Y2U5. bead flow cytometry, Alexa488-MEK5 binding to MEKK2 WT; actives lie on both sides. binding response (% of control), % at 10 µM. 290,000 tested, 1.1% active; in the data active = binding response below about 67% or above about 130%
MEKK3 PB1 HTS – modulators (inhibitors or enhancers) of MEK5 binding to human MEKK3 PB1 domain. Q99759. bead-based flow cytometry, Alexa488-MEK5 binding to MEKK3; actives lie on both sides; 0 = blocked by unlabeled MEK5, 100 = vehicle. binding response (% of control), % at 10 µM. 290,000 tested, 1.4% active. AID 1529;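 active = binding response more than 3 SD above or below the average of its plate-row segment, actives on both sides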;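 also: Alexa488 bead fluorescence after subtracting the streptavidin-only scavenger bead signal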
WT yeast gro inh – growth inhibition of WT yeast, mitochondrial fusion screen | 190,000 tested, 2.1% active | mitochondrial fusion phenotypic screen, WT strain | inhibition, % at 10 µM; in the data active = inhibition above about 58%; tested in S. cerevisiae
MEKK2wt confirm – raises or lowers MEK5 binding to wildtype human MEKK2, retest; shares compounds with MEKK3 PB1 HTS; bead flow cytometry, Alexa488-MEK5 binding to MEKK2 WT; actives lie on both sides; binding response (% of control), % at 10 µM; 5,900 tested, 2.4% active; in the data active = binding response below about 16% or above about 210%; inactive = in between
MEKK2mut confirm – signal of MEK5 binding to mutant human MEKK2, retest; AID 1893; percent response, % at 10 µM; bead flow cytometry, Alexa488-MEK5 binding to MEKK2 mutant; shares compounds with MEKK3 PB1 HTS; 5,900 tested, 2% active; in the data active = percent response mostly above about 71%, no sharp cut-off; inactive = mostly below about 38%;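 also: higher means compound restores mutant binding toward wildtype level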
MEKK3 confirm – confirmation of inhibitors of MEK5 binding to human MEKK3; 5,900 tested, 1.8% active; binding response (% of control), % at 10 µM; AID 1894; shares compounds with MEKK3 PB1 HTS; bead flow cytometry, Alexa488-MEK5 binding to MEKK3; hits give low values;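 active = binding response below 72% of control, or above a set upper limit, though filed actives all read lower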;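 also: 100% = DMSO only wells and 0% = binding blocked by excess unlabeled MEK5; lower values mean stronger disruption of MEK5 binding to MEKK3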
The depositor's hits bear a star; [ ] = remark or other dose.

O=S(=O)(NCCOc1ccc(F)cc1)c1ccc2c(c1)OCCO2 was read as ABCB1 block 0, MEKK2 mut-MEK5 -18, ABCG2 block 0, MEKK2 WT-MEK5 2.0*[inhibitor], MEKK3 PB1 HTS 2.0*[inhibitor], WT yeast gro inh -23, MEKK2wt confirm 107, MEKK2mut confirm 1 and MEKK3 confirm 107.
For Cc1ccc(C(=O)N/C(=C\c2ccco2)C(=O)NCCN2CCOCC2)cc1C the results were MEKK2 mut-MEK5 8, MEKK2 WT-MEK5 110 and MEKK3 PB1 HTS 106.
`Cn1c(=O)c(NC2CCCCC2)c2c3c(cccc31)C(=O)c1ccccc1-2` gave ABCB1 block 48*, MEKK2 mut-MEK5 -20, ABCG2 block 66, MEKK2 WT-MEK5 37*[inhibitor], MEKK3 PB1 HTS 59, WT yeast gro inh 59*, MEKK2wt confirm 62, MEKK2mut confirm -15 and MEKK3 confirm 93.
`O=C(NCc1ccccc1)c1ccc(N2C(=O)C3CCCCC3C2=O)cc1` (stereo not drawn) gave ABCB1 block 3, MEKK2 mut-MEK5 1, ABCG2 block 10, MEKK2 WT-MEK5 105, MEKK3 PB1 HTS 142*, WT yeast gro inh 9, MEKK2wt confirm 104, MEKK2mut confirm 5 and MEKK3 confirm 106.
Screening CCOC(=O)C1=C2NC(=O)c3ccccc3N2C(=O)C1 returned ABCB1 block 0, MEKK2 mut-MEK5 -3, ABCG2 block -1, MEKK2 WT-MEK5 91, MEKK3 PB1 HTS 89 and WT yeast gro inh -42.
Screening Nc1nc2ncc(-c3ccsc3)c(N)n2n1 returned ABCB1 block 0, MEKK2 mut-MEK5 -1, ABCG2 block 0, MEKK2 WT-MEK5 102, MEKK3 PB1 HTS 100 and WT yeast gro inh 4.
`CCc1ccc(OCC2c3cc(OC)c(OC)cc3CCN2C(=S)NC)cc1` (stereo not drawn) gave ABCB1 block 1, MEKK2 mut-MEK5 0, ABCG2 block 6, MEKK2 WT-MEK5 117, MEKK3 PB1 HTS 134*, WT yeast gro inh 75*, MEKK2wt confirm 102, MEKK2mut confirm 7 and MEKK3 confirm 102.
For CCOc1ccccc1CN1CCC(n2nccc2NC(=O)CCCc2ccccc2)CC1 the results were MEKK2 mut-MEK5 14, MEKK2 WT-MEK5 131 and MEKK3 PB1 HTS 101.
Screening O=C1CSC(=Nc2cccc([N+](=O)[O-])c2)N1 returned MEKK2 mut-MEK5 3, MEKK2 WT-MEK5 105 and MEKK3 PB1 HTS 107.
For CCn1c(O)c(/C=C2\C=NN=C2c2ccccc2)sc1=S the results were MEKK2 mut-MEK5 -23, MEKK2 WT-MEK5 89 and MEKK3 PB1 HTS 86.
`Oc1ccc(Cl)cc1C1=NNC(c2cccs2)C1` (stereo not drawn) gave MEKK2 mut-MEK5 1, MEKK2 WT-MEK5 93 and MEKK3 PB1 HTS 98.
Screening Cc1cccc(NS(=O)(=O)c2ccc3c(c2)NC(=O)CO3)c1C returned MEKK2 mut-MEK5 -4, MEKK2 WT-MEK5 91 and MEKK3 PB1 HTS 97.
CN1CCN(c2ncnc3c2sc2nc(N4CCCC4)c4c(c23)CC(C)(C)OC4)CC1 was read as WT yeast gro inh 17.
For FC(F)(F)c1cc(-c2ccccc2)nc(NCc2cccnc2)n1 the results were ABCB1 block 3, MEKK2 mut-MEK5 -10, ABCG2 block 28, MEKK2 WT-MEK5 -1.0*[inhibitor], MEKK3 PB1 HTS 1.0*[inhibitor], WT yeast gro inh 9, MEKK2wt confirm 97, MEKK2mut confirm -7 and MEKK3 confirm 99.
`COC(=O)c1ccc(COc2cc(C)ccc2C)o1` gave MEKK2 mut-MEK5 4, MEKK2 WT-MEK5 107 and MEKK3 PB1 HTS 103.
`CN1CCN(C(=O)/C(=C/c2ccc([N+](=O)[O-])cc2)NC(=O)c2ccccc2)CC1` gave MEKK2 mut-MEK5 2, MEKK2 WT-MEK5 103 and MEKK3 PB1 HTS 102.
`Cc1cccc(C)c1NS(=O)(=O)c1ccc(NC(=O)c2ccc(Cl)c([N+](=O)[O-])c2)cc1` gave ABCB1 block 0, MEKK2 mut-MEK5 1, ABCG2 block 0, MEKK2 WT-MEK5 115, MEKK3 PB1 HTS 140*, WT yeast gro inh 4, MEKK2wt confirm 100, MEKK2mut confirm -2 and MEKK3 confirm 101.
For O=C1C(Cl)=C(N2CCCCC2)C(=O)C(Cl)=C1c1cnc(N2CCCCC2)s1 the results were ABCB1 block 0, MEKK2 mut-MEK5 -20, ABCG2 block 0, MEKK2 WT-MEK5 60*[inhibitor], MEKK3 PB1 HTS 62*[inhibitor], WT yeast gro inh 8, MEKK2wt confirm 72, MEKK2mut confirm -7 and MEKK3 confirm 85.
CCC(c1nnnn1CCOC)N1CCN(Cc2ccccc2OC)CC1 (stereo not drawn) was read as ABCB1 block 0, MEKK2 mut-MEK5 25*, ABCG2 block 1, MEKK2 WT-MEK5 110, MEKK3 PB1 HTS 117, WT yeast gro inh -4, MEKK2wt confirm 111, MEKK2mut confirm 5 and MEKK3 confirm 104.
Screening CCCN(CC(=O)Nc1cccc(Br)c1)CC(=O)Nc1ccc(F)c(F)c1F returned ABCB1 block 1, MEKK2 mut-MEK5 31, ABCG2 block 18, MEKK2 WT-MEK5 154*, MEKK3 PB1 HTS 101, WT yeast gro inh 69*, MEKK2wt confirm 103, MEKK2mut confirm -3 and MEKK3 confirm 101.
For COc1ccc(C=C2c3ccccc3C(=O)c3ccccc32)c(OC)c1 the results were MEKK2 mut-MEK5 5, MEKK2 WT-MEK5 103 and MEKK3 PB1 HTS 104.
CCCOc1ccc(OCCN2CCCC(C)C2)cc1 (stereo not drawn) was read as ABCB1 block 3, MEKK2 mut-MEK5 -1, ABCG2 block 10, MEKK2 WT-MEK5 99, MEKK3 PB1 HTS 99 and WT yeast gro inh 11.
For CCCCNCC(=O)Nc1ccc(NC(=O)CNCCCC)cc1 the results were ABCB1 block 1, MEKK2 mut-MEK5 27*, ABCG2 block 3, MEKK2 WT-MEK5 144*, MEKK3 PB1 HTS 113, WT yeast gro inh 9, MEKK2wt confirm 124, MEKK2mut confirm 12 and MEKK3 confirm 100.
